# Sampled rows, rich in hits. Any-hit rate of the full collection: about 11%.
# Diaph act CS: counter-screen for diaphorase-based assays: diaphorase activators and chemical reducers; Diaphorase/resazurin coupled assay, resorufin fluorescence, 16 min; hits give high values; 1 = vehicle wells, 0 = NADH-free wells; activation factor at 20 µM; 190,000 compounds, 0.005% hits;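 active = diaphorase activity raised at least twofold by the compound at 20 µM; inactive = activation factor below 2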
#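 test system = bacterial diaphorase enzyme (C. kluyveri) | quantity = enzyme 0.07 U/mL final | reagent = NADH substrate 0.114 mM plus resazurin dye 0.1 mM, final | incubation = 16 min enzyme reaction, ambient temperature | buffer or medium = HEPES pH 7.4 buffer with MgCl2 and Tween 20 | signal = fluorescence of resorufin, 544 nm excitation, 590 nm emission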
# WT yeast gro inh: growth inhibition of WT yeast, mitochondrial fusion screen; mitochondrial fusion phenotypic screen, WT strain; inhibition, % at 10 µM; 190,000 compounds, 2.1% hits; AID 1362; in the data active = inhibition above about 58%; tested in S. cerevisiae
# L major viab: inhibitors of Leishmania major promastigote growth | 200,000 compounds, 9% hits | Leishmania major promastigotes, resazurin fluorescence viability | inhibition, % at 10 µM | AID 1063;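 note: promastigotes grown with compound for 44 hours at 28 °C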
# G6PDH counter: inhibits Leuconostoc G6PDH, flagging false hits in G6PDH-based assays | Purified L. mesenteroides G6PDH, diaphorase/resazurin coupled fluorescence, 45 min | inhibition, % at 5 µM | 200,000 compounds, 0.12% hits
# Diaphorase inh: counter-screen for diaphorase-based assays: diaphorase inhibitors and chemical oxidizers; diaphorase resazurin-to-resorufin fluorescence, NADH, 16 min; bacterial (C. kluyveri) enzyme, not human; 190,000 compounds, 0.69% hits; inhibition, % at 20 µM; AID 1217;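 active = primary screen inhibition at 20 µM above a set limit, cut at about 50% in these data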;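 note: plate controls were DMSO with full reaction for no effect and wells lacking NADH for full effect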
#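 Detection: fluorescence of resorufin formed from resazurin, Ex 544/Em 590 nm; test system: Clostridium kluyveri diaphorase enzyme; amount: 0.14 U/mL diaphorase, enzyme working solution; times: 16-min room-temperature incubation before reading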
# * hit, by the source's call; nt = no result shown. Cut-off read from the data, not from the text of the source, unless noted: active = inhibition above about 50%; inactive = the rest.
SMILES,Diaph act CS,WT yeast gro inh,L major viab,G6PDH counter,Diaphorase inh
c1ccc2sc(NC3=NCN(CCN4CCOCC4)CN3)nc2c1,1,-2.0,84.0*,21.6,-2.9
COc1ccc(-n2c(C)nc3cc(C(=O)NCc4ccc5c(c4)OCO5)ccc32)cc1,0.8,18.2,82.6*,1.3,18.4
CCCCOC(=O)C1=C(C)Nc2nnnn2C1c1ccc(OC)c(OC)c1OC (stereo not drawn),0.9,-0.2,94.0*,5.1,13.0
Cc1cc(C)cc(N(C(=O)c2snc(C(N)=O)c2N)C(C(=O)NCC2CCCO2)c2cccs2)c1 (stereo not drawn),1,7.0,27.8,4.1,2.6
CC1CCOC2(O1)C(=O)Nc1ccccc12 (stereo not drawn),0.9,7.2,-12.9,6.9,6.2
CC(C)c1cccc(C(C)C)c1NC(=O)CNCc1ccccc1F,1,6.6,59.9*,0.5,4.4
CCNC(=S)N/N=C/c1cc(C)n(-c2ccc(Cl)cc2)c1C,0.9,73.4*,27.6,-0.9,11.9
Cn1c(=O)n(-c2cccc(Cl)c2)c(=O)c2c3c(sc21)COC(C)(C)C3,0.8,4.2,2.2,6.8,15.2
Cc1cccc(Cn2cnc3c(nnn3Cc3ccc(F)cc3)c2=O)c1,0.8,17.3,1.2,3.3,16.2
NS(=O)(=O)c1ccc(CCNC(=O)CSc2nc3ccsc3c(=O)n2CCCCC(=O)O)cc1,1,-2.9,-7.2,-2.3,1.9
COc1ccc(/C=C/C(=O)NC(=S)NNC(=O)c2ccco2)cc1,0.7,-8.9,99.1*,2.5,28.3
FC(F)(F)c1ccc(-c2noc(CN3CCCN(C4CCCCC4)CC3)n2)cc1,1,40.1,83.8*,9.4,-3.4
COc1cc2nc(=S)n3[nH]c(COc4ccccc4C)nc3c2cc1OC,0.1,3.1,-14.1,5.4,91.3*
Cc1ccc(N2C(=O)C(F)(F)C2c2ccccc2)cc1 (stereo not drawn),0.9,8.5,8.4,15.1,6.5
CN(C)CC/C=C1/c2ccccc2COc2ccccc21,0.9,8.1,nt,9.0,8.0
Oc1c(C(Nc2nccs2)c2ccc(C(F)(F)F)cc2)ccc2cccnc12 (stereo not drawn),0.9,20.5,99.9*,7.5,7.6
CN(C)CC(C)(C)CNC(=O)CC1C(=O)NCCN1Cc1ccc(-c2ccccc2)cc1 (stereo not drawn),1,2.7,-0.6,7.5,-1.5
COc1cccc(/C=C/c2ccncc2)c1OC,0.9,18.0,85.8*,-2.7,14.2
COC(=O)c1c(NC(=O)c2cccs2)sc2c1CCC(C)C2 (stereo not drawn),0.8,15.7,-2.5,3.8,15.7
CN(C)S(=O)(=O)c1cc(NC(=O)CSc2nn(-c3ccc(Cl)cc3)c(=S)s2)ccc1Cl,0.8,-10.1,92.7*,4.9,20.6
CC(=O)c1c(NCCc2ccccc2)nc(=S)n(-c2ccccc2)c1C,0.1,12.3,-6.8,2.5,87.7*
CSc1nc(-c2ccccc2)[nH]c(=S)c1C(C)=O,0.3,-0.3,-9.8,-2.2,73.2*
C=CCn1c(SCc2cc(C(C)=O)ccc2OCC)nc2ccccc2c1=O,0.8,-14.4,96.7*,16.1,18.3
CCCOc1ccc(OCCCCNC(C)CC)cc1 (stereo not drawn),0.9,2.2,98.8*,-1.2,10.3
COc1cccc(-c2nn[nH]n2)c1O,0.6,-16.3,-5.8,10.3,36.3
SMILES,Diaph act CS,WT yeast gro inh,L major viab,G6PDH counter,Diaphorase inh
CC(=O)Oc1ccc2oc(=O)c3c(c2c1)CCCN3C(=O)CN1CCOCC1,1,-8.0,-10.3,1.2,-1.6
Cc1cccc(N=Cc2cc3c(cc2[N+](=O)[O-])OCO3)c1,0.4,33.2,20.0,6.6,60.8*
CCN1CCN(CCNC(=O)c2ccc3c(c2)N(Cc2ccc(F)cc2)C(=O)/C(=C/c2ccccc2)S3)CC1,1.4,85.8*,100.6*,-1.5,-41.6
CC(C)c1onc(C(=O)N2CCN(C(c3ccccc3)c3ccccc3)CC2)c1[N+](=O)[O-],1,-17.4,22.1,6.9,1.9
COc1cccc(C(=O)Oc2c(CN3CCOCC3)cc(Cl)c3cccnc23)c1,0.9,4.4,100.3*,13.4,14.3
O=c1cc(O)nc(SCc2ccccc2)n1-c1ccc(Cl)cc1,1,-9.2,-6.0,-2.2,4.9
Cc1cc(Cl)ccc1NC(=S)NCCC(c1ccccc1)c1ccccc1,0.8,73.7*,30.1,-14.9,21.5
Cc1cc(N2CCN(C)CC2)nc2ccc(NC(=O)c3ccc4c(c3)OCO4)cc12,1.2,-1.9,100.5*,-4.5,-19.5
CCCOc1ccc(N2CC(C(=O)NCCc3ccc(OC)c(OC)c3)CC2=O)cc1 (stereo not drawn),1,3.9,-2.8,8.3,-2.6
c1ccc(-c2nc3ccccc3[nH]2)nc1,0.9,18.1,-2.4,19.1,12.0
COc1cc(/C=N/NC(=O)c2nc(C)cc(C)n2)ccc1O,0.9,-9.9,10.8,2.1,12.8
O=c1[nH]c(CN2CCN(c3ccc(O)cc3)CC2)nc2scc(-c3ccc(Cl)cc3)c12,0.7,42.8,39.6,11.4,31.0
CC(C)(C)c1nc[nH]c(=O)c1Br,0.8,-14.0,19.1,4.4,16.0
CCc1nc(N=Nc2c(O)[nH]c3ccccc23)c2c3c(sc2n1)CCC3,0.9,-5.5,82.5*,-1.3,7.1
CC1CCc2nc(/C(C#N)=C/c3ccncc3)sc2C1 (stereo not drawn),1,-2.5,52.9*,3.8,0.0
CCCN1C2CCCC1CC(NC(=S)NCCCOCC)C2 (stereo not drawn),0.9,-13.6,-4.1,-0.9,8.6
NNc1nc2c(Cl)c(Cl)ccc2s1,0.9,77.7*,99.2*,14.6,13.9
COC(=O)c1nnn(-c2nc(N3CCOCC3)nc(N3CCOCC3)n2)c1C,1,-12.4,-0.3,-1.5,-0.9
Oc1ccc(CN2CCC(Cc3ccccc3)CC2)c2cccnc12,0.4,-8.3,100.6*,29.2,61.8*
O=C(NNC1CC(=O)N(c2ccc3c(c2)OCCO3)C1=O)c1ccccc1 (stereo not drawn),1,9.5,-4.0,3.8,3.3
COc1ccc2nc(SCC(=O)Nc3ccccc3C)[nH]c2c1,0.8,18.4,5.6,-0.2,20.9
C=CCc1cc(Cl)ccc1OCCOCCNC(C)CC (stereo not drawn),0.9,18.1,90.5*,2.0,13.6
CCOC(=O)/C(=C/C=C1\Sc2cc(C)c(C)cc2N1CC)C(C)=O,0.9,45.4,9.5,11.5,14.4

# Source: PubChem
